Key:
[1] = tested on: Leishmania donovani; experiment: Antileishmanial activity against Leishmania donovani MHOM/ET/67/L82 amastigotes assessed as growth inhibition incubated for 70 hrs by resazurin based inverted microscopic analysis; type: functional, organism-based; conditions: Leishmania donovani, MHOM/ET/67/L82, 70 h
Procedure, shortened: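 Axenic L. donovani amastigotes (MHOM/ET/67/L82); racemates tested unless stated; miltefosine as positive control. Some values come from a separate run and were rescaled by that run's relative miltefosine IC50.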

[2] = tested on: L6; experiment: Cytotoxicity against rat L6 cells assessed as reduction in cell viability incubated for 70 hrs by resazurin staining based inverted microscopic analysis; conditions: L6, 70 h
Procedure, shortened: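 Rat L-6 skeletal myoblast line; racemates tested unless stated.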

[3] = Selectivity index, ratio of IC50 for cytotoxicity against rat L6 cells to IC50 for antileishmanial activity against Leishmania donovani MHOM/ET/67/L82 amastigotes; type: toxicity, cell-based; conditions: read-out: Ratio IC50
[4] = Metabolic stability in mouse liver microsomes assessed as metabolite formation by glucuronidation at 100 umol/L incubated for 90 mins in presence of UDPGA by LC-MS analysis; conditions: 1.5 h, 100 µM
[5] = Metabolic stability in mouse liver microsomes assessed as metabolite formation by ester hydrolysis at 100 umol/L incubated for 90 mins in absence of UDPGA by LC-MS analysis; conditions: 1.5 h, 100 µM

Compound	IC50 [1] [µM]	IC50 [2] [µM]	selectivity ratio [3]	Drug metabolism [4]	Drug metabolism [5]
C[C@H]1c2cc(/C=C/C(=O)O)ccc2O[C@@H]1c1ccc(O)cc1 (racemic)	5.64	73.9	13.1	–	–
COc1ccc([C@H]2Oc3ccc(/C=C/C(=O)OC(C)(C)C)cc3[C@@H]2CO)cc1OC (racemic)	10.7	22.9	2.1	–	–
C[C@H]1c2cc(Br)ccc2O[C@@H]1c1ccc(O)cc1 (racemic)	32.5	56.6	1.7	–	–
CC(=O)Oc1ccc([C@H]2Oc3ccc(/C=C/C(=O)OC(C)(C)C)cc3[C@@H]2C(=O)OC(C)(C)C)cc1 (racemic)	2.06	11.8	5.7	–	–
CC(C)(C)OC(=O)/C=C/c1ccc2c(c1)[C@H](CO)[C@@H](c1ccc(O)cc1)O2 (racemic)	17.1	33.8	2	–	–
OC[C@H]1c2cc(-c3ccc(O)cc3)ccc2O[C@@H]1c1ccc(O)cc1 (racemic)	16.5	44.5	2.7	–	–
COc1cc([C@H]2Oc3ccccc3[C@@H]2C)cc(I)c1O (racemic)	13.4	46.9	3.5	–	–
OC[C@H]1c2cc(Br)ccc2O[C@@H]1c1ccc(O)c(O)c1 (racemic)	17.8	3.93	0.2	–	–
CC(C)OC(=O)/C=C/c1cc(O)c2c(c1)[C@H](C(=O)OC(C)C)[C@@H](c1ccc(O)c(O)c1)O2 (racemic)	0.54	10.2	18.9	Metabolite_Detected	Metabolite_Detected
OC[C@H]1c2cc(-c3cccnc3F)ccc2O[C@@H]1c1ccc(O)cc1 (racemic)	18.8	52.4	2.8	–	–
COc1ccc([C@H]2Oc3ccc(/C=C/C(=O)OC(C)(C)C)cc3[C@@H]2C)cc1 (racemic)	4.01	40.1	10	–	–
Cc1ccc(-c2ccc3c(c2)[C@H](CO)[C@@H](c2ccc(O)cc2)O3)s1 (racemic)	16.1	15.8	1	–	–
COc1ccc([C@H]2Oc3ccc(/C=C/C(=O)OC(C)(C)C)cc3[C@@H]2CF)cc1OC (racemic)	13	34	2.6	–	–
O=S(=O)(OC[C@H]1c2ccccc2O[C@@H]1c1ccc(OS(=O)(=O)c2ccccn2)cc1)c1ccccn1 (racemic)	6.31	189	29.9	–	–
O=Cc1ccc(-c2ccc3c(c2)[C@H](CO)[C@@H](c2ccc(O)cc2)O3)cc1 (racemic)	37.7	55.9	1.5	–	–
CC(C)(C)OC(=O)/C=C/c1ccc2c(c1)[C@H](C(=O)OC(C)(C)C)[C@@H](c1ccc(OC(C)(C)C)cc1)O2 (racemic)	13.1	202	15.5	–	–
C/C=C/c1cc(OC)c2c(c1)[C@H](C)[C@@H](c1ccc(O)c(OC)c1)O2 (racemic) [LICARIN A]	6.45	6.21	1	–	–

— ChEMBL document CHEMBL4765412, “(±)-trans-2-phenyl-2,3-dihydrobenzofurans as leishmanicidal agents: Synthesis, in vitro evaluation and SAR analysis” (Eur J Med Chem, 2020)
